Assay results: ChEMBL document CHEMBL4138271, “Crystal Structures and Human Leukemia Cell Apoptosis Inducible Activities of Parthenolide Analogues Isolated from Piptocoma rufescens” (J Nat Prod, 2018)
Each block holds one molecule with its values, some of them ahead of it. Activity calls are given as the source filed them. The rule behind the calls is not given here.

Assays:
[1] = test system: MOLM-13; test: Cytotoxicity against human MOLM13 cells after 72 hrs by MTS assay; type: functional, cell-based; conditions: MOLM-13, 72 h
[2] = test system: EOL1; test: Cytotoxicity against human EOL-1 cells after 72 hrs by MTS assay; type: functional, cell-based; conditions: EOL1, 72 h
[3] = test system: HT-29; test: Cytotoxicity against human HT-29 cells after 72 hrs by MTS assay; type: functional, cell-based; conditions: HT-29, 72 h
[4] = test system: MOLM-13; test: Synergistic antileukemic activity against human MOLM13 cells assessed as concentration required for <= 75% cell survival after 72 hrs in presence of midostaurin by CellTiter 96 AQueous One solution cell proliferation assay; type: functional
[5] = test system: EOL1; test: Synergistic antileukemic activity against human EOL-1 cells assessed as concentration required for <= 75% cell survival after 72 hrs in presence of midostaurin by CellTiter 96 AQueous One solution cell proliferation assay; type: functional
[6] = test system: MOLM-13; test: Induction of apoptosis in human MOLM13 cells assessed as live cells at 0.56 uM after 24 hrs by Annexin-V FITC/7-AAD staining based flow cytometric method (reference value: 86.8%); type: functional
[7] = test system: MOLM-13; test: Induction of apoptosis in human MOLM13 cells assessed as early apoptotic cells at 0.56 uM after 24 hrs by Annexin-V FITC/7-AAD staining based flow cytometric method (reference value: 11.8%); type: functional
[8] = test system: MOLM-13; test: Induction of apoptosis in human MOLM13 cells assessed as late apoptotic cells at 0.56 uM after 24 hrs by Annexin-V FITC/7-AAD staining based flow cytometric method (reference value: 1.43%); type: functional
[9] = test system: MOLM-13; test: Induction of apoptosis in human MOLM13 cells assessed as necrotic cells at 0.56 uM after 24 hrs by Annexin-V FITC/7-AAD staining based flow cytometric method (reference value: 0%); type: functional
[10] = test system: MOLM-13; test: Induction of apoptosis in human MOLM13 cells assessed as live cells at 1.1 uM after 24 hrs by Annexin-V FITC/7-AAD staining based flow cytometric method (reference value: 86.8%); type: functional
[11] = test system: MOLM-13; test: Induction of apoptosis in human MOLM13 cells assessed as early apoptotic cells at 1.1 uM after 24 hrs by Annexin-V FITC/7-AAD staining based flow cytometric method (reference value: 11.8%); type: functional
[12] = test system: MOLM-13; test: Induction of apoptosis in human MOLM13 cells assessed as late apoptotic cells at 1.1 uM after 24 hrs by Annexin-V FITC/7-AAD staining based flow cytometric method (reference value: 1.43%); type: functional
[13] = test system: MOLM-13; test: Induction of apoptosis in human MOLM13 cells assessed as necrotic cells at 1.1 uM after 24 hrs by Annexin-V FITC/7-AAD staining based flow cytometric method (reference value: 0%); type: functional
[14] = test system: MOLM-13; test: Induction of apoptosis in human MOLM13 cells assessed as live cells at 2.8 uM after 24 hrs by Annexin-V FITC/7-AAD staining based flow cytometric method (reference value: 86.8%); type: functional
[15] = test system: MOLM-13; test: Induction of apoptosis in human MOLM13 cells assessed as early apoptotic cells at 2.8 uM after 24 hrs by Annexin-V FITC/7-AAD staining based flow cytometric method (reference value: 11.8%); type: functional
[16] = test system: MOLM-13; test: Induction of apoptosis in human MOLM13 cells assessed as late apoptotic cells at 2.8 uM after 24 hrs by Annexin-V FITC/7-AAD staining based flow cytometric method (reference value: 1.43%); type: functional
[17] = test system: MOLM-13; test: Induction of apoptosis in human MOLM13 cells assessed as necrotic cells at 2.8 uM after 24 hrs by Annexin-V FITC/7-AAD staining based flow cytometric method (reference value: 0%); type: functional
[18] = test system: EOL1; test: Induction of apoptosis in human EOL-1 cells assessed as live cells at 0.56 uM after 24 hrs by Annexin-V FITC/7-AAD staining based flow cytometric method (reference value: 97.5%); type: functional
[19] = test system: EOL1; test: Induction of apoptosis in human EOL-1 cells assessed as early apoptotic cells at 0.56 uM after 24 hrs by Annexin-V FITC/7-AAD staining based flow cytometric method (reference value: 1.94%); type: functional
[20] = test system: EOL1; test: Induction of apoptosis in human EOL-1 cells assessed as late apoptotic cells at 0.56 uM after 24 hrs by Annexin-V FITC/7-AAD staining based flow cytometric method (reference value: 0.535%); type: functional
[21] = test system: EOL1; test: Induction of apoptosis in human EOL-1 cells assessed as necrotic cells at 0.56 uM after 24 hrs by Annexin-V FITC/7-AAD staining based flow cytometric method (reference value: 0.032%); type: functional
[22] = test system: EOL1; test: Induction of apoptosis in human EOL-1 cells assessed as live cells at 1.1 uM after 24 hrs by Annexin-V FITC/7-AAD staining based flow cytometric method (reference value: 97.5%); type: functional
[23] = test system: EOL1; test: Induction of apoptosis in human EOL-1 cells assessed as early apoptotic cells at 1.1 uM after 24 hrs by Annexin-V FITC/7-AAD staining based flow cytometric method (reference value: 1.94%); type: functional
[24] = test system: EOL1; test: Induction of apoptosis in human EOL-1 cells assessed as late apoptotic cells at 1.1 uM after 24 hrs by Annexin-V FITC/7-AAD staining based flow cytometric method (reference value: 0.535%); type: functional
[25] = test system: EOL1; test: Induction of apoptosis in human EOL-1 cells assessed as necrotic cells at 1.1 uM after 24 hrs by Annexin-V FITC/7-AAD staining based flow cytometric method (reference value: 0.032%); type: functional
[26] = test system: EOL1; test: Induction of apoptosis in human EOL-1 cells assessed as live cells at 2.8 uM after 24 hrs by Annexin-V FITC/7-AAD staining based flow cytometric method (reference value: 97.5%); type: functional
[27] = test system: EOL1; test: Induction of apoptosis in human EOL-1 cells assessed as early apoptotic cells at 2.8 uM after 24 hrs by Annexin-V FITC/7-AAD staining based flow cytometric method (reference value: 1.94%); type: functional
[28] = test system: EOL1; test: Induction of apoptosis in human EOL-1 cells assessed as late apoptotic cells at 2.8 uM after 24 hrs by Annexin-V FITC/7-AAD staining based flow cytometric method (reference value: 0.535%); type: functional
[29] = test system: EOL1; test: Induction of apoptosis in human EOL-1 cells assessed as necrotic cells at 2.8 uM after 24 hrs by Annexin-V FITC/7-AAD staining based flow cytometric method (reference value: 0.032%); type: functional
[30] = test system: MOLM-13; test: Induction of apoptosis in human MOLM13 cells assessed as caspase-3 activation at 10 uM after 72 hrs by immunoblotting analysis; type: functional, cell-based
Summary of the method: (§1)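 MOLM-13 cells treated 72 h with test compounds at 10 μM or PKC412 at 10 nM. Cells washed in ice-cold PBS, lysed at 10^8 cells/mL in NP-40 hypertonic buffer (pH 7.5) with protease/phosphatase inhibitors, then run on SDS-PAGE and PVDF. Blots probed 12 h with rabbit monoclonal cleaved caspase-3 (Asp175), β-actin as loading control. Representative of three independent experiments.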

[31] = test system: EOL1; test: Induction of apoptosis in human EOL-1 cells assessed as caspase-3 activation at 10 uM after 72 hrs by immunoblotting analysis; type: functional, cell-based
Summary of the method: (§2)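 EOL-1 cells (RPMI 1640, 10% FBS, 37 °C, 5% CO2) exposed 72 h; compounds at 10 μM, PKC412 at 10 nM. Harvested, PBS-washed, lysed in hypertonic NP-40 buffer with protease/phosphatase inhibitors; SDS-PAGE, PVDF transfer, rabbit monoclonal cleaved caspase-3 (Asp175) antibody 12 h, secondary 1 h, chemiluminescent detection; β-actin loading control. Representative blots of three independent experiments.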

[32] = target: Transcription factor p65 (Homo sapiens) (UniProt Q04206); test: Inhibition of NFkappaB p65 in human MOLM13 cells at 10 uM after 72 hrs by immunoblotting method; type: cell-based
Summary of the method: (§3)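 MOLM-13 or EOL-1 cells treated 72 h at 10 μM. Cells washed in ice-cold PBS and lysed in hypertonic NP-40 buffer (10 mM HEPES pH 7.5, 0.5 M NaCl) with protease/phosphatase inhibitors. Protein measured by BCA; SDS-PAGE onto PVDF. Probed 12 h with rabbit monoclonal NF-κB-p65 antibody, goat β-actin as loading control, then chemiluminescence. Blots representative of three independent experiments.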

[33] = target: Transcription factor p65 (Homo sapiens) (UniProt Q04206); test: Inhibition of NFkappaB p65 in human EOL-1 cells at 10 uM after 72 hrs by immunoblotting method; type: cell-based; summary of the method: as §3
[34] = test system: MOLM-13; test: Induction of apoptosis in human MOLM13 cells assessed as caspase-3 activation at 10 nM after 72 hrs by immunoblotting analysis; type: functional, cell-based; summary of the method: as §1
[35] = test system: EOL1; test: Induction of apoptosis in human EOL-1 cells assessed as caspase-3 activation at 10 nM after 72 hrs by immunoblotting analysis; type: functional, cell-based; summary of the method: as §2

Chain of Transcription factor p65 (Homo sapiens) (Q04206 whole entry): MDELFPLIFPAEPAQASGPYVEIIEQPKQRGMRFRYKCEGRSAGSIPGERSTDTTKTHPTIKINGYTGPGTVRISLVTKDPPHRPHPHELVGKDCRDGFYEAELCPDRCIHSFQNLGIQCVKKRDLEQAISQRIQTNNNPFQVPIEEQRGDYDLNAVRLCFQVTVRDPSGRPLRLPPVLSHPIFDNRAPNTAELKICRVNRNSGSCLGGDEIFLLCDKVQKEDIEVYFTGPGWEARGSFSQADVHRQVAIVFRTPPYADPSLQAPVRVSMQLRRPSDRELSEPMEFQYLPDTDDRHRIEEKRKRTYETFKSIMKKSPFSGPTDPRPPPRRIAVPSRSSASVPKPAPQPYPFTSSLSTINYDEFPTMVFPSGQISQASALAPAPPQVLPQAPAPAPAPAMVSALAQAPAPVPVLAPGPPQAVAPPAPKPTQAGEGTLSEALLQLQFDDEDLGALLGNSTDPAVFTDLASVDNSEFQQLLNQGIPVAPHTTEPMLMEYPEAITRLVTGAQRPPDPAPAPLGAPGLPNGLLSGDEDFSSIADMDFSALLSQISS

inhibition [32]: Active
inhibition [33]: Active
Structure (SMILES): C=C(C)C(=O)O[C@H]1C[C@@]2(C)OC(=CC2=O)/C(CO)=C\[C@H]2OC(=O)C(=C)[C@H]12 [GOIAZENSOLIDE]
IC50 [1]: 860 nM
IC50 [2]: 1100 nM
IC50 [3]: 560 nM
Activity [4]: 0.42 µM
Activity [5]: 0.56 µM
Activity [6]: 81.8%
Activity [7]: 14.7%
Activity [8]: 3.18%
Activity [9]: 0.392%
Activity [10]: 2.54%
Activity [11]: 0.958%
Activity [12]: 94.6%
Activity [13]: 1.86%
Activity [14]: 0.135%
Activity [15]: 0.203%
Activity [16]: 97.7%
Activity [17]: 1.96%
Activity [18]: 91.7%
Activity [19]: 1.84%
Activity [20]: 6.18%
Activity [21]: 0.306%
Activity [22]: 3.99%
Activity [23]: 0.281%
Activity [24]: 93.3%
Activity [25]: 2.4%
Activity [26]: 0.01%
Activity [27]: 0%
Activity [28]: 99.8%
Activity [29]: 0.189%
Activity [30]: Active
Activity [31]: Active

Structure (SMILES): CO[C@@H]1[C@H](N(C)C(=O)c2ccccc2)C[C@H]2O[C@]1(C)n1c3ccccc3c3c4c(c5c6ccccc6n2c5c31)C(=O)NC4
Activity [34]: Active
Activity [35]: Active
